Laboratory results reported in ChEMBL document CHEMBL3421621, “SAR Studies of Diphenyl Cationic Trypanocides: Superior Activity of Phosphonium over Ammonium Salts” (ACS Med Chem Lett, 2015).

How the values were obtained:
[1] = Cytotoxicity against HEK293 cells after 16 hrs by alamar blue assay; assay type: cell-based; details: human
[2] = Selectivity index, ratio of CC50 for HEK293 cells to EC50 for wild type Trypanosoma brucei brucei s427 trypomastigotes; assay type: toxicity, cell-based; details: human; read-out: Ratio CC50/EC50
Outline: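 Selectivity index = CC50 for HEK cells divided by EC50 against T. b. brucei s427 wild type.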

[3] = tested on: Trypanosoma brucei brucei; assay: Antitrypanosomal activity against wild type Trypanosoma brucei brucei s427 trypomastigotes assessed as cell viability after 48 hrs by alamar blue assay; assay type: functional, organism-based; details: s427, 48 h
Outline: (§1)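 Alamar blue viability assay run in parallel on T. b. brucei s427 wild type trypomastigotes, the TbAT1-KO strain (no functional P2 transporter) and the B48 strain (derived from TbAT1-KO, nonfunctional HAPT). EC50 values are the mean of three experiments ± SEM. Resistance factor is the EC50 against each resistant strain relative to wild type.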

[4] = tested on: Trypanosoma brucei brucei; assay: Antitrypanosomal activity against AT1 knock out Trypanosoma brucei brucei assessed as cell viability after 48 hrs by alamar blue assay; assay type: functional, organism-based; outline: as §1
[5] = tested on: Trypanosoma brucei brucei; assay: Resistance factor, ratio of EC50 for Trypanosoma brucei brucei B48 to EC50 for wild type Trypanosoma brucei brucei s427 trypomastigotes; assay type: functional
Outline: (§2)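 AlamarBlue-based viability assay run in parallel on wild-type T. b. brucei s427 trypomastigotes and two resistant strains. TbAT1-KO lacks a functional P2 transporter and is diminazene-resistant. B48 is derived from TbAT1-KO and also lacks a functional high-affinity pentamidine transporter (HAPT). EC50 values are means of three experiments ± SEM. Each resistant-strain EC50 is divided by the wild-type EC50.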

[6] = tested on: Trypanosoma brucei brucei; assay: Antitrypanosomal activity against Trypanosoma brucei brucei B48 with nonfunctional high affinity pentamidine transporter assessed as cell viability after 48 hrs by alamar blue assay; assay type: functional, organism-based; details: B48, 48 h; outline: as §1
[7] = tested on: Trypanosoma brucei brucei; assay: Resistance factor, ratio of EC50 for AT1 knock out Trypanosoma brucei brucei to EC50 for wild type Trypanosoma brucei brucei s427 trypomastigotes; assay type: functional; outline: as §2

| Compound | CC50 at 16 h [1] [µM] | selectivity ratio [2] | EC50 [3] [µM] | EC50 [4] [µM] | Ratio EC50 [5] | EC50 [6] [µM] | Ratio EC50 [7] |
| --- | --- | --- | --- | --- | --- | --- | --- |
| CCCC[N+](CCCC)(CCCC)Cc1ccc(C(=O)c2ccc(C[N+](CCCC)(CCCC)CCCC)cc2)cc1.[Br-].[Br-] | > 300 | > 26 | 11.5 | 16.7 | 1.2 | 14.1 | 1.4 |
| O=C(c1ccccc1)c1ccc(C[n+]2cccc3ccccc32)cc1 |  |  | > 100 | 68.5 |  | 81.5 |  |
| Cl.O=C(c1ccccc1)c1ccc(CN(Cc2ccccc2)Cc2ccccc2)cc1 | > 300 | > 27 | 11 | 10 | 0.7 | 8.3 | 0.9 |
| O=C(c1ccc(C[n+]2ccccc2)cc1)c1ccc(C[n+]2ccccc2)cc1 |  |  | > 100 | > 100 |  | > 100 |  |
| CCCCCC[N+](CCCCCC)(CCCCCC)Cc1ccc(C(=O)c2ccccc2)cc1.[Br-] | 15.4 | 668 | 0.023 | 0.018 | 0.6 | 0.014 | 0.8 |
| N=C(N)c1ccc(OCCCCCOc2ccc(C(=N)N)cc2)cc1 [PENTAMIDINE] |  |  | 0.01 | 0.006 | 32.9 | 0.329 | 0.6 |
| O=C(c1ccccc1)c1ccc(C[n+]2ccccc2)cc1 |  |  | > 100 | > 100 |  | > 100 |  |
| CC[N+](CC)(CC)Cc1ccc(Oc2ccc(C[N+](CC)(CC)CC)cc2)cc1 |  |  | > 100 | > 100 |  | > 100 |  |
| N=C(N)c1ccc(/N=N/Nc2ccc(C(=N)N)cc2)cc1 [DIMINAZENE] |  |  | 0.323 | 0.738 | 3.1 |  | 2.3 |
| CCCC[N+](CCCC)(CCCC)Cc1ccc(C(=O)c2ccccc2)cc1.[Br-] | > 300 | > 65 | 4.6 | 4.1 | 1 | 4.5 | 0.9 |
| O=C(c1ccc(C[n+]2cccc3ccccc32)cc1)c1ccc(C[n+]2cccc3ccccc32)cc1.[Br-].[Br-] | > 300 | > 6 | 45.4 | 35.2 | 0.7 | 30.9 | 0.8 |
| [Br-].[Br-].c1cc[n+](Cc2ccc(Oc3ccc(C[n+]4ccccc4)cc3)cc2)cc1 |  |  | 85 | > 100 | 0.8 | 72 |  |
| CCCCCC[N+](CCCCCC)(CCCCCC)Cc1ccc(Oc2ccc(C[N+](CCCCCC)(CCCCCC)CCCCCC)cc2)cc1.[Br-].[Br-] | 21.8 | 213 | 0.102 | 0.08 | 0.6 | 0.065 | 0.8 |
| CCCC[N+](CCCC)(CCCC)Cc1ccc(Oc2ccc(C[N+](CCCC)(CCCC)CCCC)cc2)cc1.[Br-].[Br-] | > 300 | > 100 | 2.8 | 3.98 | 1.1 | 3 | 1.4 |
| CC[N+](CC)(CC)Cc1ccc(C(=O)c2ccc(C[N+](CC)(CC)CC)cc2)cc1 |  |  | > 100 | > 100 |  | > 100 |  |
| [Br-].[Br-].c1ccc2c(c1)ccc[n+]2Cc1ccc(Oc2ccc(C[n+]3cccc4ccccc43)cc2)cc1 | > 300 | > 27 | 11 | 10.2 | 0.9 | 9.7 | 0.9 |
